Measured values gathered from unrelated publications.
HLA class I histocompatibility antigen, B alpha chain: HLA class I histocompatibility antigen, B alpha chain (Homo sapiens, UniProt P01889)
HTR2B: 5-hydroxytryptamine receptor 2B (HTR2B, Homo sapiens, UniProt P41595)
PLK1 polo-box: Serine/threonine-protein kinase PLK1, polo-box (PLK1, Homo sapiens, UniProt P53350)
HTR2C: 5-hydroxytryptamine receptor 2C (HTR2C, Homo sapiens, UniProt P28335)

SMILES | target | assay | conditions | measurement | result
CC[C@H](C)[C@H](NC(=O)[C@@H](N)CCSC)C(=O)N[C@@H](Cc1ccccc1)C(=O)N[C@@H](CC(=O)O)C(=O)N[C@@H](CCCCN)C(=O)N1CCC[C@H]1C(=O)N[C@H](C(=O)N[C@@H](Cc1ccc(O)cc1)C(=O)N[C@@H](Cc1ccccc1)C(=O)O)C(C)C | HLA class I histocompatibility antigen, B alpha chain | cell-free assay | – | IC50 | 36 µM
O=[N+]([O-])c1ccc(O)c([N+](=O)[O-])c1 | Casein kinase I isoform delta (CSNK1D, Homo sapiens, UniProt P48730) | binding, SPR | – | Kd | > 50 µM
COc1cc2c(cc1OC)CN(CCc1ccc(NC(=O)c3cccc4c(=O)c5cccc(OC)c5[nH]c34)cc1)CC2 | HTR2B | cell-free assay | – | Ki | 0.222 µM
CC(C)C[C@H](NC(=O)[C@H](CC(C)C)NC(=O)[C@@H]1CCCN1C(=O)[C@H](C)NC(=O)[C@@H](NC(=O)[C@H](C)N)C(C)C)C(=O)N[C@@H](Cc1c[nH]cn1)C(=O)N[C@@H](CO)C(=O)N[C@H](C(=O)O)[C@@H](C)OP(=O)(O)O | PLK1 polo-box | binding, MST | pH 8 | Kd | 0.0463 µM
CSCC[C@H](NC(=O)[C@H](CO)NC(=O)[C@H](CC(C)C)NC(=O)[C@H](CO)NC(=O)[C@H](Cc1c[nH]cn1)NC(=O)CNC(=O)[C@H](Cc1ccc(O)cc1)NC(=O)[C@H](CC(C)C)NC(=O)[C@@H](N)CCCNC(=N)N)C(=O)O | HLA class I histocompatibility antigen, B alpha chain | cell-free assay | – | IC50 | 0.583 µM
c1cncc([C@@H]2CCCN2)c1 | Neuronal acetylcholine receptor; alpha3/beta4 (Rattus norvegicus, UniProt P04757+P12392) | cell-free assay, radioligand | – | Ki | 1.3 µM
CC[C@H](C)[C@H](NC(=O)[C@@H]1CCCN1C(=O)[C@H](Cc1c[nH]cn1)NC(=O)[C@H](CCCCN)NC(=O)[C@H](Cc1ccc(O)cc1)NC(=O)[C@@H](NC(=O)[C@@H](N)Cc1ccc(O)cc1)[C@@H](C)O)C(=O)N[C@@H](Cc1ccc(O)cc1)C(=O)N[C@@H](CC(C)C)C(=O)O | HLA class I histocompatibility antigen, B alpha chain | cell-free assay | – | IC50 | 17.7 µM
CCCCC1CNC2CCc3ccc(OC)cc3C12 (racemic) | HTR2B | ligand displacement, radioligand | – | Ki | 0.171 µM
O=C(O)CC(O)(CC(=O)O)C(=O)O | Tyrosine-protein phosphatase non-receptor type 5 (PTPN5, Homo sapiens, UniProt P54829) | enzyme activity, inhibitor | – | Ki | 4100 µM
COc1cc2c3c(c1OC)-c1c(OC)ccc(Cl)c1CC3N(C)CC2 (racemic) | HTR2C | cell-free assay, radioligand | – | Ki | 0.792 µM
COc1cc(C(F)(F)F)c(OC)cc1C1CCCNC1 (centres unmarked) | HTR2B | G protein activation, agonist, BRET | – | EC50 | 0.12 µM
CC[C@H](C)[C@H](NC(=O)[C@@H](N)CCC(=O)O)C(=O)N[C@@H](C)C(=O)N1CCC[C@H]1C(=O)N[C@H](C(=O)N[C@@H](CC(C)C)C(=O)N[C@@H](Cc1c[nH]cn1)C(=O)N[C@@H](CO)C(=O)N[C@H](C(=O)O)[C@@H](C)OP(=O)(O)O)C(C)C | PLK1 polo-box | binding, MST | pH 8 | Kd | 0.0272 µM
COc1cc2c(cc1OC)-c1c(OC)c(OC)cc3c1[C@H](C2)N(C)CC3 | HTR2B | ligand displacement, radioligand | – | Ki | 0.216 µM
CC[C@H](C)[C@H](NC(=O)[C@H](CCCNC(=N)N)NC(=O)[C@H](CC(N)=O)NC(=O)[C@H](Cc1ccccc1)NC(=O)[C@@H](NC(=O)[C@@H](N)Cc1ccc(O)cc1)[C@@H](C)O)C(=O)N[C@@H](Cc1c[nH]cn1)C(=O)N[C@@H](CCC(=O)O)C(=O)N[C@@H](Cc1ccccc1)C(=O)O | HLA class I histocompatibility antigen, B alpha chain | cell-free assay | – | IC50 | 44 µM
COc1cc(CCNC(CO)c2ccccc2)c(OC)cc1C#N (centres unmarked) | HTR2C | G protein activation, agonist, BRET | – | EC50 | 2.9 µM
CC[C@H](C)[C@H](NC(=O)[C@H](Cc1ccccc1)NC(=O)[C@@H]1CCCN1C(=O)CNC(=O)[C@H](Cc1ccc(O)cc1)NC(=O)[C@H](CCSC)NC(=O)[C@@H](N)CCCNC(=N)N)C(=O)N[C@@H](Cc1c[nH]cn1)C(=O)N[C@@H](Cc1ccccc1)C(=O)O | HLA class I histocompatibility antigen, B alpha chain | cell-free assay | – | IC50 | 31.4 µM
CCCC(NCCc1cc(OC)c(C#N)cc1OC)c1ccccc1O (centres unmarked) | HTR2C | calcium signal, agonist | – | EC50 | 7.9 µM
